Experiment [1] addresses Transthyretin (Homo sapiens, UniProt P02766, V50M). As to the kind of experiment: (§1) Inhibition of TTR V30M mutant (unknown origin) expressed in Escherichia coli assessed as inhibition of amyloid fibril formation by fluorescence assay. The method in brief:
(§2)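 Compounds were tested at 2.5−80 μM with at least four concentrations. EC50 came from a four-parameter logistic least-squares fit. Standard deviations and p values were taken from triplicate experiments.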

The subject of experiment [2] is Transthyretin (Homo sapiens), P02766 [V50M]. As to the kind of experiment: Competitive binding to TTR V30M mutant (unknown origin) expressed in Escherichia coli at 1 to 80 uM by fluorescence assay. The method in brief: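 Thioflavin T competition check: preformed V30M fibrils (10 μM V30M with 66.8 μM thioflavin T, 37 °C, 72 h) were mixed with compounds at 0−80 μM final, with 20 μM thioflavin T and 200 mM Tris-HCl pH 8.0 final. Emission 460−700 nm was recorded with excitation at 440 nm.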

Experiment [3] has the same test system. As to the kind of experiment: Inhibition of TTR V30M mutant (unknown origin) expressed in Escherichia coli assessed as inhibition of amyloid fibril formation at 20 uM by fluorescence assay. An outline of the steps:
(§3)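 Acid-mediated aggregation of 10 μM Ni-NTA-purified V30M, read by thioflavin T fluorescence at 484 nm (excitation 440 nm). Compounds were tested at 2.5−80 μM with at least four concentrations. EC50 came from a four-parameter logistic least-squares fit. Standard deviations and p values were taken from triplicate experiments.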

Experiment [4] shares this test system. Briefly: Displacement of ANS from TTR V30M mutant (unknown origin) expressed in Escherichia coli at 1 to 50 uM after 5 mins by fluorescence assay. The method in brief: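 ANS displacement on 2 μM Ni-NTA-purified V30M in 50 mM Tris-HCl pH 7.4, 150 mM NaCl at 298 K. ANS and compound were added in sequence, stirred and equilibrated 5 min. Dilution stayed below 0.4%. Emission 400−540 nm was read with excitation at 280 nm.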

Experiment [5] shares this test system. Briefly: Inhibition of acid-mediated dissociation of TTR V30M mutant (unknown origin) expressed in Escherichia coli after 30 mins by SDS-PAGE. An outline of the steps:
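V30M in 20 mM Tris-Cl pH 8.0, 150 mM NaCl was preincubated with compound (ethanol stock) for 30 min at room temperature. Four volumes of 0.1 M sodium acetate pH 4.5 were then added, and the sample was held at 310 K for 8 days (7.3 μM protein; compound 7.3 or 36.5 μM final). Glutaraldehyde cross-linking ran 5 min and was stopped with borohydride. Bands were resolved by 15% SDS-PAGE and silver-stained.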

Experiment [6] shares this test system. Briefly: Inhibition of TTR V30M mutant (unknown origin) expressed in Escherichia coli assessed as inhibition of amyloid fibril formation at 5 uM by fluorescence assay. An outline of the steps: as §3
Experiment [7] has the same test system. As to the kind of experiment: Inhibition of TTR V30M mutant (unknown origin) expressed in Escherichia coli assessed as inhibition of amyloid fibril formation at 10 uM by fluorescence assay. The method in brief: as §3
For experiment [8] the test system is unchanged. As to the kind of experiment: Inhibition of TTR V30M mutant (unknown origin) expressed in Escherichia coli assessed as inhibition of amyloid fibril formation at 40 uM by fluorescence assay. An outline of the steps: as §3
Experiment [9] has the same test system. Briefly: Inhibition of TTR V30M mutant (unknown origin) expressed in Escherichia coli assessed as inhibition of amyloid fibril formation at 80 uM by fluorescence assay. An outline of the steps: as §3
For experiment [10] the test system is unchanged. The experiment is described as §1. An outline of the steps: as §2
Experiment [11] concerns the target Transthyretin (Homo sapiens, UniProt P02766, L75P). As to the kind of experiment: Inhibition of TTR L55P mutant (unknown origin) expressed in Escherichia coli assessed as inhibition of amyloid fibril formation by fluorescence assay.
For experiment [12], the target named is Transthyretin (Homo sapiens, UniProt P02766, I104T). As to the kind of experiment: Inhibition of TTR I84T mutant (unknown origin) expressed in Escherichia coli assessed as inhibition of amyloid fibril formation by fluorescence assay.

The source made the active and inactive calls. The calls are words filed in the database; no cut-off is given here. Some results are limits rather than exact numbers.

The term EC50 denotes the concentration that produces a half-maximal response. One may read the inhibition as the drop in the measured response relative to a control, in per cent.

In the case of `COc1ccc(/C=C/C(=O)OCCc2ccccc2)cc1O`, the EC50 at Transthyretin [1] (read-out: EC50) was 11 µM. In addition, in [2], the result was inactive.

For the compound `COc1ccc(/C=C/C(=O)OCCc2ccccc2)cc1OC`, on Transthyretin [1] (read-out: EC50), the EC50 turned out to be 58 µM. Moreover, the result in [2] was inactive.

Take `COc1cc(/C=C/C(=O)OCCc2ccccc2)ccc1O`: the EC50 on Transthyretin [1] (read-out: EC50) amounted to 7.9 µM. Moreover, the inhibition in experiment [3] is less than 20%; in [5] it was “Dose-dependent effect”. Further, the outcome in experiment [2] was inactive. The result in experiment [4] was Active.

`COc1ccc(CC(C)C(C)Cc2ccc(OC)c(OC)c2)cc1OC` (stereo not drawn): the EC50 result at Transthyretin [1] is reported as “Not Active”. Further, in [3], the inhibition was less than 20%.

Turning to `CCCCCCCCOC(=O)/C=C/c1ccc(O)c(O)c1`, the inhibition is 27% in [6]; 44% in experiment [7]; 47% in [3]; 49% in [8]; 53% in [9].

As to `COc1cc(CNC(=O)CCCC/C=C/C(C)C)ccc1O`, in experiment [3], the inhibition was less than 20%.

Turning to `COc1cc(C[C@H]2COC(=O)[C@@H]2Cc2ccc(O)c(OC)c2)ccc1O`, the inhibition in experiment [3] is less than 12%.

Take `O=C(/C=C/c1ccc(O)c(O)c1)O[C@@H]1C[C@](O)(C(=O)O)C[C@@H](O)[C@H]1O`: in [10], the inhibition entry is “inactive”.

In the case of `O=C(/C=C/c1ccccc1)OCCc1ccccc1`, the inhibition entry in experiment [10] was “inactive”.

With `O=C(O)c1cc(-c2ccc(F)cc2F)ccc1O`, in [3], the inhibition is less than 20%.

Turning to `O=C1OC[C@H](Cc2cccc(O)c2)[C@H]1Cc1cccc(O)c1`, the inhibition in [3] is less than 20%.

For `OC[C@H](Cc1cccc(O)c1)[C@H](CO)Cc1cccc(O)c1`, the inhibition in [3] is less than 20%.

As to `c1cc2c(cc1[C@H]1OC[C@H]3[C@@H]1CO[C@@H]3c1ccc3c(c1)OCO3)OCO2`, in experiment [3], the inhibition is less than 20%.

For the compound `O=C(/C=C/c1ccc(O)c(O)c1)OCc1ccccc1` [BENZYL CAFFEATE], the EC50 at Transthyretin [1] (read-out: EC50) stood at 16 µM. The result in experiment [2] was Active.

As to `O=C(/C=C/c1ccc(O)c(O)c1)OCCc1ccccc1` [CAFFEIC ACID PHENETHYL ESTER], on Transthyretin [1] (read-out: EC50), the EC50 stood at 8.6 µM. The inhibition in experiment [3] was less than 20%. Moreover, the outcome in experiment [2] was inactive. Besides, in experiment [4], the result was Active.

As for `O=C(O)/C=C/c1ccc(O)c(O)c1` [CAFFEIC ACID], the EC50 on Transthyretin [1] (read-out: EC50) amounted to 97 µM. Moreover, the outcome in [2] was inactive.

As to `COc1cc(CC(C)C(C)Cc2ccc(O)c(OC)c2)ccc1O` (stereo not drawn) [DIHYDROGUAIARETIC ACID], on Transthyretin [1] (read-out: EC50), the EC50 is 6.3 µM. In addition, the inhibition in experiment [3] is less than 20%. The result in experiment [2] was inactive. Further, in experiment [4], the result was Active.

Consider `CCOC(=O)/C=C/c1ccc(O)c(O)c1` [ETHYL CAFFEATE], for which, at Transthyretin [1] (read-out: EC50), the EC50 came to 23 µM. Besides, the inhibition in [3] is less than 20%. For the same compound, the outcome in experiment [2] was inactive. Further, the outcome in experiment [4] was Active.

`COC(=O)/C=C/c1ccc(O)c(O)c1` [METHYLCAFFEATE]: at Transthyretin [1] (read-out: EC50), the EC50 worked out at 67 µM. In addition, the outcome in experiment [2] was inactive.

With `CC(Cc1ccc(O)c(O)c1)C(C)Cc1ccc(O)c(O)c1` (stereo not drawn) [NORDIHYDROGUAIARETIC ACID], the EC50 on Transthyretin [1] (read-out: EC50) is 7.3 µM; at Transthyretin [11], 12.6 µM; at Transthyretin [12], 8.5 µM. Moreover, the inhibition in experiment [3] was less than 20%. Besides, the outcome in [2] was inactive. In addition, the outcome in [4] was Active.

As for `CC(C)=CCOC(=O)/C=C/c1ccc(O)c(O)c1` [PRENYL CAFFEATE], the half-maximal effective concentration (EC50) at Transthyretin [1] (read-out: EC50) came out at 21 µM. Further, the inhibition in [3] is less than 20%. Moreover, the result in experiment [2] was inactive.

As to `O=C(/C=C/c1ccc(O)c(O)c1)O[C@H](Cc1ccc(O)c(O)c1)C(=O)O` [ROSMARINIC ACID], the EC50 on Transthyretin [1] (read-out: EC50) was 8.6 µM. For the same compound, the result in [2] was inactive.
